Data taken from ChEMBL document CHEMBL4321820, “Identification and Optimization of Mechanism-Based Fluoroallylamine Inhibitors of Lysyl Oxidase-like 2/3” (J Med Chem, 2019).

Columns and labels:
Mus musculus = test: Antifibrotic activity in ip dosed bleomycin-induced C57BL/6 mouse model of lung fibrosis assessed as reduction in Ashcroft score administered on day 7 to 27 measured on day 28 by H and E staining based microscopy; type: functional, organism-based
Summary of the method: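 Female C57BL/6 mice, 6-8 weeks old, under isoflurane received intranasal bleomycin sulphate 0.05 U/mouse in PBS; controls got PBS. Once-daily i.p. treatment days 7-27, n=12/group; imatinib 50 mg/kg i.p. as comparator. Sacrifice at day 28; lung fibrosis scored by Ashcroft score.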

Protein-lysine 6-oxidase = biological target: T1, Protein-lysine 6-oxidase (Mus musculus, UniProt P28301); test: Inhibition of LOX in mouse lung fibroblast cells using putrescine as substrate preincubated with enzyme for 30 mins followed by substrate addition and measured every 2.5 mins for 30 mins by Amplex-Red oxidation assay
T1 sequence (P28301 whole entry): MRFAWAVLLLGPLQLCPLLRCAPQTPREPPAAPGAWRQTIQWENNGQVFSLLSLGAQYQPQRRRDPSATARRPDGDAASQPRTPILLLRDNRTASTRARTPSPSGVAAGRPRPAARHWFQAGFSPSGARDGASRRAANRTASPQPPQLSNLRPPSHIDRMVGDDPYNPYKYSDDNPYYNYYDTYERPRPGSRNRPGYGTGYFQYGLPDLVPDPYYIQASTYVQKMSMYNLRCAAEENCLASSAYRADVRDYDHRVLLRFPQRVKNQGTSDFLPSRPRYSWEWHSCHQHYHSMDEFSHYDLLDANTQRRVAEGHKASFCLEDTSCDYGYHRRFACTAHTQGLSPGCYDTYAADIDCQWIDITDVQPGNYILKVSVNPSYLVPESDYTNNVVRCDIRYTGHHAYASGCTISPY
Summary of the method: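 LOX from conditioned medium of fibroblasts cultured from homogenized mouse lung, concentrated and isolated as for the human fibroblast enzyme, in 1.2 M urea/50 mM borate pH 8.2. 30 min preincubation with compound at 37 °C, then Amplex Red/HRP plus putrescine; fluorescence read every 2.5 min for 30 min.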

Lysyl oxidase homolog 4 = biological target: T2, Lysyl oxidase homolog 4 (Homo sapiens, UniProt Q96JB6); test: Inhibition of recombinant human LOXL4 using putrescine as substrate preincubated with enzyme for 30 mins followed by substrate addition and measured every 2.5 mins for 30 mins by Amplex-Red oxidation assay
T2 sequence (Q96JB6 whole entry): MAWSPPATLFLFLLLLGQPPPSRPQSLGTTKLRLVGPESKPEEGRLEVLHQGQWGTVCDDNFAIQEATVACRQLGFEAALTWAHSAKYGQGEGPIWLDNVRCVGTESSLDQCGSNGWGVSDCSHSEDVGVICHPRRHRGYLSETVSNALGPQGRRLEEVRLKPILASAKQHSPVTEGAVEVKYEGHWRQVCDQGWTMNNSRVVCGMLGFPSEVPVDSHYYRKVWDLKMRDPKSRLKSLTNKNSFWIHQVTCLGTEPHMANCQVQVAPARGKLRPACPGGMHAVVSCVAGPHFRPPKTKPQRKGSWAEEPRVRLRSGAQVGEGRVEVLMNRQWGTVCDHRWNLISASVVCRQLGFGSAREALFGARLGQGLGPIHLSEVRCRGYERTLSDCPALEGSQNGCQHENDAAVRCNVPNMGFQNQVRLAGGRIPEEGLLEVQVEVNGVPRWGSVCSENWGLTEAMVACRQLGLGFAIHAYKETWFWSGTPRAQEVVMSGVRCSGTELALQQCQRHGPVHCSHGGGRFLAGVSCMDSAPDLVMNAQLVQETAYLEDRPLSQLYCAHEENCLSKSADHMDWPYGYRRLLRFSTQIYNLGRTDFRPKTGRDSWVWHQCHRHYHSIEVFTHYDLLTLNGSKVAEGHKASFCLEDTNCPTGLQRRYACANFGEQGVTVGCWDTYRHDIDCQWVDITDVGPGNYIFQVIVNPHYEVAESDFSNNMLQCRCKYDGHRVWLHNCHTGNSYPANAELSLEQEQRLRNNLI
Summary of the method: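 Recombinant human LOXL3 or LOXL4 preincubated 30 min at 37 °C with compound in 1.2 M urea/50 mM borate pH 8.2, then Amplex Red (120 µM)/HRP (1.5 U/mL) with 2 mM putrescine; fluorescence read every 2.5 min for 30 min.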

[1] = Protein binding in human plasma; type: ADME, cell-free; conditions: read-out: PPB (converted)
[2] = Stability in dog plasma assessed as half life; type: ADME, cell-free, Canis lupus familiaris
[3] = Stability in human plasma assessed as half life; type: ADME, cell-free
[4] = Stability in dog plasma assessed as half life

IC50 (Protein-lysine 6-oxidase)	IC50 (Lysyl oxidase homolog 4)	fraction unbound [1]	half-life [2]	half-life [3]	half-life [4]	Structure (SMILES)	inhibition (Mus musculus)
–	–	–	–	–	–	CCOC(=O)c1ccc2c(c1)c(-c1cccc(S(=O)(=O)N(C)C)c1)c(C)n2C/C(F)=C/CN.Cl	Dose-dependent effect
1.75 µM	0.28 µM	0.08	> 2 h	> 2 h	> 2 h	Cc1c(-c2cccc(S(=O)(=O)N(C)C)c2)c2cc(C(=O)O)ccc2n1C/C(F)=C/CN.Cl	–
